Laboratory results reported in ChEMBL document CHEMBL3400013, “Synthesis and biological activity evaluation of hydrazone derivatives based on a Tröger's base skeleton” (Bioorg Med Chem, 2015).
The source made the active and inactive calls. The calls are words filed in the database; no cut-off is given here.

Columns and labels:
Nucleic Acid [1] = experiment: Binding affinity to DNA (unknown origin) assessed as DNA intercalation by UV-visible spectrophotometry in presence of Fe3+; format: nucleic-acid assay
Nucleic Acid [2] = experiment: Binding affinity to DNA (unknown origin) assessed as DNA intercalation by UV-visible spectrophotometry in presence of Ni2+; format: nucleic-acid assay
Nucleic Acid [3] = experiment: Binding affinity to DNA (unknown origin) assessed as DNA intercalation by UV-visible spectrophotometry in presence of Zn2+; format: nucleic-acid assay
BJ [4] = experiment: Selectivity index, ratio of IC50 for human BJ cells to IC50 for human CCRF-CEM cells; format: functional; conditions: pooled result: one value given for 2 cell lines, strains, targets or settings
BJ [5] = experiment: Selectivity index, ratio of IC50 for human BJ cells to IC50 for human CEM-DNR cells; format: functional
CEM-DNR = experiment: Selectivity index, ratio of IC50 for human MRC5 cells to IC50 for human CEM-DNR cells; format: functional
BJ [6] = experiment: Selectivity index, ratio of IC50 for human BJ cells to IC50 for human K562 cells; format: functional
K562 [7] = experiment: Selectivity index, ratio of IC50 for human MRC5 cells to IC50 for human K562 cells; format: functional
BJ [8] = experiment: Selectivity index, ratio of IC50 for human BJ cells to IC50 for human K562-TAX cells; format: functional
MRC5 [9] = experiment: Selectivity index, ratio of IC50 for human MRC5 cells to IC50 for human K562-TAX cells; format: functional
A549 [10] = experiment: Selectivity index, ratio of IC50 for human BJ cells to IC50 for human A549 cells; format: functional
A549 [11] = experiment: Selectivity index, ratio of IC50 for human MRC5 cells to IC50 for human A549 cells; format: functional
BJ [12] = experiment: Selectivity index, ratio of IC50 for human BJ cells to IC50 for human HCT116 cells; format: functional
HCT-116 [13] = experiment: Selectivity index, ratio of IC50 for human MRC5 cells to IC50 for human HCT116 cells; format: functional
BJ [14] = experiment: Selectivity index, ratio of IC50 for human BJ cells to IC50 for human p53-/- HCT116 cells; format: functional
HCT-116 [15] = experiment: Selectivity index, ratio of IC50 for human MRC5 cells to IC50 for human p53-/- HCT116 cells; format: functional
CCRF-CEM = experiment: Cytostatic activity against human CCRF-CEM cells after 72 hrs by MTT assay; format: functional, cell-based
In short: (§1)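 Cells were seeded at 25,000–30,000 per well and pre-incubated for 24 h at 37°C in 5% CO2. Four-fold compound dilutions were added in duplicate and incubated for 72 h. MTT was added for 1–4 h, and formazan was dissolved in 10% aq SDS (pH 5.5) overnight at 37°C. OD was read at 540 nm. IC50 came from dose-response curves, mean ± SD of eight independent experiments.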

[16] = Cytostatic activity against human CEM-DNR cells after 72 hrs by MTT assay; format: functional, cell-based; in short: as §1
K562 [17] = experiment: Cytostatic activity against human K562 cells after 72 hrs by MTT assay; format: functional, cell-based; conditions: K562, 72 h; in short: as §1
[18] = Cytostatic activity against human K562-TAX cells after 72 hrs by MTT assay; format: functional, cell-based; in short: as §1
A549 [19] = experiment: Cytostatic activity against human A549 cells after 72 hrs by MTT assay; format: functional, cell-based; conditions: A549, 72 h; in short: as §1
[20] = Cytostatic activity against human HCT116 cells after 72 hrs by MTT assay; format: functional, cell-based; conditions: HCT-116, 72 h; in short: as §1
[21] = Cytostatic activity against human p53-/- HCT116 cells after 72 hrs by MTT assay; format: functional, cell-based; conditions: HCT-116, 72 h; in short: as §1
BJ [22] = experiment: Cytostatic activity against human BJ cells after 72 hrs by MTT assay; format: ADME, cell-based; in short: as §1
MRC5 [23] = experiment: Cytostatic activity against human MRC5 cells after 72 hrs by MTT assay; format: ADME, cell-based; conditions: MRC5, 72 h; in short: as §1
Enterococcus faecalis = experiment: Antimicrobial activity against Enterococcus faecalis CCM 4224 up to 200 uM after 24 to 48 hrs by broth microdilution method; format: functional, organism-based
Staphylococcus aureus [24] = experiment: Antimicrobial activity against Staphylococcus aureus CCM 3953 up to 200 uM after 24 to 48 hrs by broth microdilution method; format: functional, organism-based
Escherichia coli [25] = experiment: Antimicrobial activity against Escherichia coli CCM 3954 up to 200 uM after 24 to 48 hrs by broth microdilution method; format: functional, organism-based
Pseudomonas aeruginosa [26] = experiment: Antimicrobial activity against Pseudomonas aeruginosa CCM 395 up to 200 uM after 24 to 48 hrs by broth microdilution method; format: functional, organism-based
Staphylococcus aureus [27] = experiment: Antimicrobial activity against methicillin-resistant Staphylococcus aureus MRSA 4591 up to 200 uM after 24 to 48 hrs by broth microdilution method; format: functional, organism-based
[28] = system: Staphylococcus haemolyticus; experiment: Antimicrobial activity against methicillin-resistant Staphylococcus haemolyticus A1/16568 up to 200 uM after 24 to 48 hrs by broth microdilution method; format: functional, organism-based
Escherichia coli [29] = experiment: Antimicrobial activity against multidrug-resistant Escherichia coli C/16702 up to 200 uM after 24 to 48 hrs by broth microdilution method; format: functional, organism-based
Pseudomonas aeruginosa [30] = experiment: Antimicrobial activity against multidrug-resistant Pseudomonas aeruginosa A/16575 up to 200 uM after 24 to 48 hrs by broth microdilution method; format: functional, organism-based
Candida albicans = experiment: Antifungal activity against Candida albicans up to 200 uM after 24 to 48 hrs by broth microdilution method; format: functional, organism-based
Pichia kudriavzevii = experiment: Antifungal activity against Candida crusei up to 200 uM after 24 to 48 hrs by broth microdilution method; format: functional, organism-based
Candida tropicalis = experiment: Antifungal activity against Candida tropicalis up to 200 uM after 24 to 48 hrs by broth microdilution method; format: functional, organism-based
Candida parapsilosis = experiment: Antifungal activity against Candida parapsilosis up to 200 uM after 24 to 48 hrs by broth microdilution method; format: functional, organism-based
[31] = Metal chelating activity of the compound assessed as formation of Co2+ complex by UV-vis spectrometry; format: physicochemical
[32] = Metal chelating activity of the compound assessed as formation of Cu2+ complex by UV-vis spectrometry; format: physicochemical
[33] = Metal chelating activity of the compound assessed as formation of Fe3+ complex by UV-vis spectrometry; format: physicochemical
[34] = Metal chelating activity of the compound assessed as formation of Ni2+ complex by UV-vis spectrometry; format: physicochemical
[35] = Metal chelating activity of the compound assessed as formation of Zn2+ complex by UV-vis spectrometry; format: physicochemical
[36] = Metal chelating activity of the compound assessed as formation of Ca2+ complex by UV-vis spectrometry; format: physicochemical
[37] = Metal chelating activity of the compound assessed as formation of Mg2+ complex by UV-vis spectrometry; format: physicochemical
[38] = Metal chelating activity of the compound assessed as formation of Fe2+ complex by UV-vis spectrometry; format: physicochemical
[39] = Metal chelating activity of the compound assessed as formation of Mn2+ complex by UV-vis spectrometry; format: physicochemical
[40] = Metal chelating activity of the compound assessed as formation of Cr3+ complex by UV-vis spectrometry; format: physicochemical
Nucleic Acid [41] = experiment: Binding affinity to DNA (unknown origin) assessed as DNA intercalation by UV-visible spectrophotometry; format: nucleic-acid assay
Nucleic Acid [42] = experiment: Binding affinity to DNA (unknown origin) assessed as DNA intercalation by UV-visible spectrophotometry in presence of Co2+; format: nucleic-acid assay
Nucleic Acid [43] = experiment: Binding affinity to DNA (unknown origin) assessed as DNA intercalation by UV-visible spectrophotometry in presence of Cu2+; format: nucleic-acid assay

O=C(N/N=C/c1cc(Cl)ccc1O)c1ccc2c3c(ccc2c1)N1Cc2c(ccc4cc(C(=O)N/N=C/c5cc(Cl)ccc5O)ccc24)N(C3)C1
Activity (Nucleic Acid [1]): Active
Activity (Nucleic Acid [2]): Active
Activity (Nucleic Acid [3]): Active
Ratio IC50 (BJ [4]): 2.4
Ratio IC50 (BJ [5]): 1
Ratio IC50 (CEM-DNR): 1
Ratio IC50 (BJ [6]): 1
Ratio IC50 (K562 [7]): 1
Ratio IC50 (BJ [8]): 1
Ratio IC50 (MRC5 [9]): 1
Ratio IC50 (A549 [10]): 1
Ratio IC50 (A549 [11]): 1
Ratio IC50 (BJ [12]): 1
Ratio IC50 (HCT-116 [13]): 1
Ratio IC50 (BJ [14]): 1
Ratio IC50 (HCT-116 [15]): 1
IC50 (CCRF-CEM): 42.1 µM
IC50 [16]: > 100 µM
IC50 (K562 [17]): > 100 µM
IC50 [18]: > 100 µM
IC50 (A549 [19]): > 100 µM
IC50 [20]: > 100 µM
IC50 [21]: > 100 µM
IC50 (BJ [22]): > 100 µM
IC50 (MRC5 [23]): > 100 µM
Activity (Enterococcus faecalis): inactive
Activity (Staphylococcus aureus [24]): inactive
Activity (Escherichia coli [25]): inactive
Activity (Pseudomonas aeruginosa [26]): inactive
Activity (Staphylococcus aureus [27]): inactive
Activity [28]: inactive
Activity (Escherichia coli [29]): inactive
Activity (Pseudomonas aeruginosa [30]): inactive
Activity (Candida albicans): inactive
Activity (Pichia kudriavzevii): inactive
Activity (Candida tropicalis): inactive
Activity (Candida parapsilosis): inactive
Activity [31]: Active
Activity [32]: Active
Activity [33]: Active
Activity [34]: Active
Activity [35]: Active
Activity [36]: Not Active
Activity [37]: Not Active
Activity [38]: Not Active
Activity [39]: Not Active
Activity [40]: Not Active
Activity (Nucleic Acid [41]): inactive
Activity (Nucleic Acid [42]): Active
Activity (Nucleic Acid [43]): Active
